Screening data deposited in PubChem by several laboratories.
NPY-Y2 PAM-ag = human NPY-Y2 potentiation or agonism, primary screen. P49146. cells expressing NPY-Y2, potentiator/agonist read-out. activation, % at 3.6 µM. 220,000 compounds, 0.45% hits; in the data active means activation above about 27%;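 further: cells stimulated with NPY near EC25 plus isoproterenol at EC100; 0% = vehicle plus submaximal agonist and 100% = vehicle plus saturating agonist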
Target sequence (P49146 whole entry, looked up): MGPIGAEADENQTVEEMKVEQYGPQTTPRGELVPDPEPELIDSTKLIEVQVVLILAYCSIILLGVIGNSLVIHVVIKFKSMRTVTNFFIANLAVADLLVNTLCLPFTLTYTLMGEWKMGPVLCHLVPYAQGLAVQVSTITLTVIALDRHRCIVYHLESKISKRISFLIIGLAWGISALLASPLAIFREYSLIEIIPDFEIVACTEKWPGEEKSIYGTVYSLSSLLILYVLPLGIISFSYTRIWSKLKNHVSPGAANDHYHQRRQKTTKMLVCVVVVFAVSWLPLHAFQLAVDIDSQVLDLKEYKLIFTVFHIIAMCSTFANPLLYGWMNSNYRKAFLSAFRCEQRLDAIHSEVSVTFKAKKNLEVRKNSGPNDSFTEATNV
NPY Y2 blocker = blocks the human neuropeptide Y Y2 receptor; NPY-Y2 expressing cells, antagonist mode; inhibition, % at 2.7 µM; 140,000 compounds, 0.99% hits; AID 793; in the data active means inhibition above about 17%;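 further: 0% = vehicle with agonist challenge and 100% = reference antagonist with challenge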
NPY Y1 blocker = NPY-Y1 (human) receptor antagonism. inhibition, % at 3.6 µM. 200,000 compounds, 1% hits. HEK293-CNG Y1 cells, membrane potential fluorescence; NPY at EC95, then isoproterenol. AID 1040. P25929;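 active means inhibition above the campaign mean inhibition of all tested compounds plus 3 SD, cut at about 20% in these data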;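 further: 0% = DMSO wells given NPY plus isoproterenol and 100% = isoproterenol alone without NPY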
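Material: HEK293 Y1/CNG channel cell line | Also added: NPY (25 nM), isoproterenol (1 µM), Ro 20-1724 (25 µM) | Compound: One concentration, 3.6 µM, in 0.4% DMSO | Schedule: 3 h dye uptake, 1 h room-temperature compound, 45 min post-isoproterenol | Signal: Membrane-potential fluorescent dye readout | Read-out: % inhibition of NPY effect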
EP2 antag = EP2 receptor (human) inhibition; P43116; C6 glioma cells expressing human EP2, cAMP TR-FRET; cells stimulated with saturating PGE2; inhibition, % at 25 µM; 260,000 compounds, 0.52% hits; AID 1422;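 active means percent inhibition above 40 after rounding to a whole number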;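 further: rat C6 glioma host cells with rolipram phosphodiesterase inhibitor present; the protocol text gives 20 µM as final concentration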
NPY1 pot ag = potentiators or agonists of human neuropeptide Y receptor Y1. P25929. activation, % at 3.6 µM. 220,000 compounds, 0.37% hits. NPY-Y1 expressing cells, potentiator/agonist activation. AID 1304; in the data active means activation above about 33%, passing the limit was not always enough;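 further: cells stimulated with NPY at EC10 then isoproterenol at EC100; 0% = low agonist plus stimulus and 100% = saturating agonist plus stimulus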
EP2 modulator = EP2 receptor (human) modulation | EP2-expressing cells, cAMP HTRF FRET, PGE2 co-stimulation | induction, % at 25 µM | 260,000 compounds, 0.83% hits;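 active means compounds whose cAMP rise, as percent of the full-agonist control response, exceeds 60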;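 further: rat C6 glioma line stably carrying human EP2 under a CMV promoter; the protocol text gives 20 µM as final concentration; 100% = response of wells given 1 µM PGE2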
EP2 cAMP induct = EP2 receptor cAMP induction, counter-screens negative. shares compounds with EP2 modulator. C6 glioma EP2 cells, cAMP HTRF induction; plus low (about EC15) PGE2 agonist. calls only at 20 µM (by protocol). 1,300 compounds, 47% hits;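 active means cAMP induction above 50% in the main assay while under 30% in all four parallel counter assays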;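 further: rat C6 glioma cells stably expressing human EP2 receptor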
An asterisk follows results filed as active. In the library only some 2.8% were active in any assay of this set; here they are far more common.

COCCSc1nnc(NC(C)=O)s1 was read as EP2 antag 5.3 and EP2 modulator -3.3.
Cc1cc(/C=C2\SC(=S)N(Cc3ccco3)C2=O)c(C)n1-c1cccnc1 was read as NPY-Y2 PAM-ag -5.5, NPY Y2 blocker -0.9, NPY Y1 blocker 1.4, NPY1 pot ag -23.2 and EP2 modulator -0.5.
Screening CC1CCN(CCOc2ccccc2-c2ccccc2)CC1 returned NPY-Y2 PAM-ag -11.1, NPY Y2 blocker 13.1, NPY Y1 blocker 5.9, EP2 antag 12.2, NPY1 pot ag -37.7 and EP2 modulator 28.0.
Screening Cc1ccccc1-n1c(Cn2c(=O)sc3ccccc32)nnc1SCC(=O)N1CCCC1 returned NPY-Y2 PAM-ag -11.6, NPY Y2 blocker 4.9, NPY Y1 blocker 0.6, NPY1 pot ag 5.2, EP2 modulator 55.5 and EP2 cAMP induct inactive.
For Cc1ccc(Oc2ccc(Cl)cc2NC(=O)c2cnccn2)cc1 the results were NPY-Y2 PAM-ag 0.6, NPY Y2 blocker 2.2, NPY Y1 blocker 0.1, EP2 antag 7.4, NPY1 pot ag 0.6 and EP2 modulator 53.7.
Screening C=CCNc1nc(SCC=C)nc2ccsc12 returned NPY-Y2 PAM-ag -7.5, NPY Y2 blocker 0.8, NPY Y1 blocker 6.7, NPY1 pot ag 13.9 and EP2 modulator 25.2.
`CCSc1cc(N2CCOCC2)nc(-c2ccc(Cl)cc2)n1` gave NPY-Y2 PAM-ag 2.2, NPY Y2 blocker 1.9, NPY Y1 blocker -3.7, EP2 antag 15.2, NPY1 pot ag 8.7, EP2 modulator 76.0* and EP2 cAMP induct active.
COc1ccc(N=c2oc3c(OC)cccc3cc2C(=O)Nc2nccs2)c(OC)c1 was read as EP2 antag 6.2 and EP2 modulator 28.5.
CCc1nnc(NC(=O)CSc2nc3sc4c(c3c(=O)[nH]2)CCC(C)C4)s1 (centres undefined) was read as EP2 antag 9.5 and EP2 modulator -7.8.
For COc1c(Cl)cc(Cl)cc1CNCCNCC(C)O (centres undefined) the results were NPY-Y2 PAM-ag -13.4, NPY Y2 blocker 4.5, NPY Y1 blocker 1.3, NPY1 pot ag 0.7 and EP2 modulator 0.1.
Screening Cc1cccc2cc(CN(CC3CCCO3)C(=S)Nc3cccc(Cl)c3)c(=O)[nH]c12 (centres undefined) returned EP2 antag 5.0 and EP2 modulator 9.0.
Screening Cc1ccccc1S(=O)(=O)c1c(C)cc(C)n(CC(C)C)c1=O returned NPY-Y2 PAM-ag -9.7, NPY Y2 blocker 5.9, NPY Y1 blocker 1.9, EP2 antag 8.8, NPY1 pot ag -16.1, EP2 modulator 69.6* and EP2 cAMP induct active.
Cc1ccc(C)c(NC(=S)N(Cc2ccco2)C(C)c2cccs2)c1 (centres undefined) was read as NPY-Y2 PAM-ag -2.6, NPY Y1 blocker 2.5, EP2 antag 4.7, NPY1 pot ag 9.9, EP2 modulator 68.0* and EP2 cAMP induct inactive.
`c1ccc(-c2noc(CN3CCN(C(c4ccccc4)c4ccccc4)CC3)n2)cc1` gave NPY-Y2 PAM-ag -0.5, NPY Y2 blocker 1.0, NPY Y1 blocker -3.2, EP2 antag 6.0, NPY1 pot ag -9.2, EP2 modulator 57.4 and EP2 cAMP induct inactive.
For COc1cc(NC(=O)CSc2nncn2N)cc(OC)c1 the results were EP2 antag 18.1 and EP2 modulator 4.0.
CC(=O)CCc1oc2ccc([N+](=O)[O-])cc2c1-c1ccc(C)o1 was read as NPY-Y2 PAM-ag 11.6, NPY Y1 blocker -2.6, EP2 antag 2.8, NPY1 pot ag 5.1 and EP2 modulator 39.0.
Screening Cc1ccc(NCc2ccccc2OCc2ccccc2F)cc1 returned NPY-Y2 PAM-ag -2.6, NPY Y2 blocker 5.1, NPY Y1 blocker 18.8, EP2 antag 9.4, NPY1 pot ag -17.4, EP2 modulator 76.4* and EP2 cAMP induct inactive.
`N#CCCSc1nnc(-c2ccncc2)n1Cc1ccccc1` gave EP2 antag 7.8 and EP2 modulator -38.3.
`CCOC(=O)c1c(NC(=O)c2ccc(Br)o2)sc(C)c1CC` gave NPY-Y2 PAM-ag -7.0, NPY Y2 blocker 2.4, NPY Y1 blocker 12.5, EP2 antag 4.8, NPY1 pot ag -13.9, EP2 modulator 73.6* and EP2 cAMP induct active.
Screening COC(=O)c1c(NC(=S)NC(=O)c2ccco2)sc2c1CCCC2 returned NPY-Y2 PAM-ag 9.6, NPY Y2 blocker 0.7, NPY Y1 blocker -0.9, EP2 antag 10.8, NPY1 pot ag 7.7 and EP2 modulator -41.0.
For Cc1ccc(NC(=O)CC2S/C(=N/N=C/c3c[nH]c4ccccc34)NC2=O)cc1 (centres undefined) the results were NPY-Y2 PAM-ag 11.7, NPY Y2 blocker -7.2, NPY Y1 blocker 5.2, EP2 antag 1.1, NPY1 pot ag -1.4 and EP2 modulator -84.7.
Cc1cccc2cc(C(c3nnnn3C3CCCCC3)N3CCC(Cc4ccccc4)CC3)c(=O)[nH]c12 (centres undefined) was read as EP2 antag 16.6 and EP2 modulator -19.2.
For CCOc1ccc(NC(=O)COc2ccc3c(C)c(CC)c(=O)oc3c2)cc1 the results were EP2 antag 7.2 and EP2 modulator 3.2.
`O=C1CSC(c2ccc3c(c2)OCO3)N1c1ccc(Oc2ccccc2)cc1` (centres undefined) gave NPY-Y2 PAM-ag -9.8, NPY Y2 blocker 9.2, NPY Y1 blocker 7.4, EP2 antag 1.2, NPY1 pot ag -18.2 and EP2 modulator -2.5.
COc1cc(O)c2c(=O)cc(C)oc2c1CC=C(C)C was read as EP2 antag 8.7, EP2 modulator 91.8* and EP2 cAMP induct active.
C/C(CCc1oc2ccccc2c1-c1ccc(C)o1)=N/O was read as NPY-Y2 PAM-ag -6.6, NPY Y2 blocker 3.4, NPY Y1 blocker 3.1, EP2 antag 3.8, NPY1 pot ag 0.2, EP2 modulator 75.1* and EP2 cAMP induct active.
Screening O=C(CN1CCN(Cc2ccccc2)CC1)Nc1ccccc1-c1ccccc1 returned NPY-Y2 PAM-ag -0.3, NPY Y1 blocker 5.9, EP2 antag 18.2, NPY1 pot ag 4.5, EP2 modulator 65.8* and EP2 cAMP induct inactive.
`COc1ccc(-c2noc(-c3ccccc3C(=O)Nc3cccnc3)n2)cc1` gave NPY-Y2 PAM-ag -15.8, NPY Y2 blocker 2.6, NPY Y1 blocker -1.2, EP2 antag 4.0, NPY1 pot ag -5.4, EP2 modulator 50.5 and EP2 cAMP induct active.
For COc1ccc(OCC(O)CN2CCN(c3ccc(Cl)cc3)CC2)cc1 (centres undefined) the results were NPY-Y2 PAM-ag -7.0, EP2 antag 2.6, NPY1 pot ag 16.3 and EP2 modulator -5.1.
`Cc1cccc(CSC2=NCCN2C(=O)c2ccc(S(=O)(=O)N(C)C)cc2)c1` gave NPY-Y2 PAM-ag -5.3, NPY Y1 blocker 4.6, EP2 antag 4.3, NPY1 pot ag 16.4 and EP2 modulator -5.5.
Screening O=C(Cc1ccc(Cl)cc1)Nc1ccccc1Sc1ccccc1 returned NPY-Y2 PAM-ag 2.2, NPY Y2 blocker 9.8, NPY Y1 blocker 8.3, EP2 antag 3.1, NPY1 pot ag -5.3, EP2 modulator 75.2* and EP2 cAMP induct active.
For CCSC1=N/C(=C\c2ccccc2)C(=O)N1c1ccc(OC)cc1 the results were NPY-Y2 PAM-ag 8.6, NPY Y1 blocker 4.2, EP2 antag 5.6, NPY1 pot ag 9.6, EP2 modulator 79.2* and EP2 cAMP induct active.
